Laboratory results reported in ChEMBL document CHEMBL3393008, “Identification of a novel orally bioavailable phosphodiesterase 10A (PDE10A) inhibitor with efficacy in animal models of schizophrenia” (J Med Chem, 2015).

Tests used:
Format in all cases: ADME, organism-based
[1] = Oral bioavailability in rat at 10 mg/kg administered as single dose; details: in vivo
[2] = Drug level in rat brain at 10 mg/kg, sc after 1 hr; parameters: dose 10 mg/kg, route subcutaneous; details: read-out: Drug uptake
Summary of the method: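 Rats dosed 10 mg/kg sc; total brain level measured 1 h after dosing.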

[3] = Volume of distribution in rat; details: in vivo

bioavailability [1]: 45%
concentration at 1 h [2]: 1210 ng/g
Vd [3]: 1.9 L/kg
SMILES: COCCc1ccc(-c2c(C)nc3c(N4CCOCC4)nccn23)cn1
